The values that follow come from ChEMBL document CHEMBL4513216, “Probing the Open Global Health Chemical Diversity Library for Multistage-Active Starting Points for Next-Generation Antimalarials” (ACS Infect Dis, 2020).

This data set can be described thus: Toxicity liver stage against HepG2, at 10uM. In kind it is cell-based. More on the design: test concentration 10 uM, cell line HepG2-A16-CD81EGFP. The note with it: human, HepG2-A16-CD81EGFP cells; read-out: INHIBITION
In short, it runs like this: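 Uninfected HepG2-A16-CD81EGFP cells, 3 × 10^3 per well, 1536-well, plated on prespotted compound at 10 μM final, parasite-free screening media added to match infected plates; puromycin 10 μM positive, DMSO 0.5% negative; run in parallel with 48 h PbLuc assay at 37 °C, 5% CO2; viability by CellTiter-Glo luminescence, normalized to controls.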
In the case of `Cc1cc(C(=O)NCc2cccn2C)nn1C`, the cytotoxicity at 10 µM was found to be 1.21%. With `O=C(N[C@@H]1CNCCC[C@H]1O)c1ccc(OCc2ccccc2)cc1`, the cytotoxicity at 10 µM was -3.39%. The result for `COc1ccc(CNc2c(C)cnc3c2c(=O)n(C)c(=O)n3C)cc1` reads 2.9%; that for `CCOCc1cncc2c1CCN(C(=O)c1cccc(C#N)c1)C2`, 3.55%. `COCCN1C(=O)CO[C@@H]2CN(S(=O)(=O)c3ccccc3)C[C@H]21`: the cytotoxicity at 10 µM turned out to be 0.975%. The result for `COc1ccccc1OCC(=O)n1nc(C)c(C)c1C` reads -5.01%.

As to `Cc1noc([C@@H]2CC[C@@H]3[C@@H](CCN3S(=O)(=O)C3CC3)O2)n1`, the cytotoxicity at 10 µM is -11.6%. Consider `CCO[C@@H]1CC[C@H]2[C@H]1OCCN2C(=O)C1CCOCC1`, for which the cytotoxicity at 10 µM was -19.8%. For the compound `COc1ccccc1Cc1cc(O)nc(NC(C)CN(C)C)n1` (configuration not stated), the cytotoxicity at 10 µM amounted to 2.32%. The result for `Cc1ccccc1OCCCNC(=O)C1(C)CC(=O)N2C=CC=CC2=N1` (configuration not stated) reads -4.96%; that for `Cc1nn(C)cc1C(=O)N1CCC(C(=O)c2nc3ccccc3s2)CC1`, 8.12%.

Take `CC(=O)N1CCCC(c2nc(N(C)C)ncc2-c2ccccc2)C1` (configuration not stated): the cytotoxicity at 10 µM came to 14.7%. As to `CCS(=O)(=O)N1C[C@@H](O)[C@H](N2CCc3ccccc3C2)C1`, the cytotoxicity at 10 µM was -3.63%. Turning to `Cc1cc(C)nc(C2CCN(C(=O)CCn3ncc4ccccc43)C2)n1` (configuration not stated), the cytotoxicity at 10 µM is -17.3%. Turning to `Cc1ccccc1CC(=O)N[C@@H]1CCC[C@@H](N2CCNC(=O)C2)[C@@H]1O`, the cytotoxicity at 10 µM is -24.5%.

As to `Cc1ccnn1CCC(=O)N1C[C@@H](O)[C@H](Oc2cccc(F)c2)C1`, the cytotoxicity at 10 µM was -15.8%. As for `CC(C)C(NC(=O)N1CCS(=O)(=O)CC1)c1ccccc1Cl` (configuration not stated), the cytotoxicity at 10 µM was determined as 13.3%. Regarding `COCCC(C)NS(=O)(=O)c1ccc(C)c(N(C)C)c1` (configuration not stated), the cytotoxicity at 10 µM was -0.2%. `CCc1nnc(CSc2ccccn2)o1`: the cytotoxicity at 10 µM is -2.98%. The figure for `Cc1ccc(S(=O)(=O)N(C)Cc2nccs2)cc1N(C)C` is -9.78%; for `O=c1cc(CN(Cc2ccco2)C2CC2)nc2ccc(Br)cn12` it is 9.48%. As to `O=C(CNC(=O)C1CC1)Nc1c(F)cccc1Oc1ccccc1`, the cytotoxicity at 10 µM came to 0.99%. On to `Cc1ccccc1OCCCC(=O)NCc1ccnc(O)c1`, for which the cytotoxicity at 10 µM is 5.65%. `COc1ccnc(N2CCCN(Cc3ncc(C(C)C)o3)CC2)n1`: the cytotoxicity at 10 µM amounted to 1.74%. Consider `O=S(=O)(CC1CCCCO1)Nc1cnn(CC(F)F)c1` (configuration not stated), for which the cytotoxicity at 10 µM was -3.09%.

As for `CN(CCCNC(=O)Nc1ccc(C#N)cc1)CC(F)(F)F`, the cytotoxicity at 10 µM is -3%.

`Cc1cc(CN(C)C(=O)NCc2ccnc(N(C)C)c2)no1`: the cytotoxicity at 10 µM is 5.85%.

With `CCOC(C)c1nc(CN2CCN(Cc3cccnc3)CC2)cs1` (configuration not stated), the cytotoxicity at 10 µM is 3.59%.

As for `O=C(CN1CCCCC1Cn1cccn1)NC1CCOCC1` (configuration not stated), the cytotoxicity at 10 µM is 4.08%. Take `Cc1cc(CN(C)C(=O)C2CCCN(C(N)=O)C2)no1` (configuration not stated): the cytotoxicity at 10 µM stood at 11.6%. For `Cc1noc(C)c1CNC(=O)N1CCC(NS(C)(=O)=O)CC1`, the cytotoxicity at 10 µM is -9.41%. As to `N#Cc1nccnc1NC1CCN(c2c(F)cccc2F)C1` (configuration not stated), the cytotoxicity at 10 µM came out at 5.2%.

Consider `COc1cc2c(cc1OC)S(=O)(=O)N(Cc1ccccc1)C2=O`, for which the cytotoxicity at 10 µM stood at 8.2%. As for `Cc1cc(C)n(-c2ccc(C(=O)N3CCCC3c3cnn(C)c3)cc2)n1` (configuration not stated), the cytotoxicity at 10 µM was -7.41%. With `CCN(CC)S(=O)(=O)N(Cc1cccc(C)c1)Cc1ccccn1`, the cytotoxicity at 10 µM is -4.88%. The result for `O=C(Cc1ccon1)NC1CCCN(c2ccccc2F)C1=O` (configuration not stated) reads -2.03%; that for `N#Cc1cccnc1N1CCCN(CC(=O)N2CCNC(=O)C2)CC1`, 4.07%.

For the compound `COc1cccc(S(=O)(=O)Cc2cc(C)on2)c1`, the cytotoxicity at 10 µM stood at 4.03%. As to `CN(CCC#N)C(=O)Cc1csc(-c2ncccn2)n1`, the cytotoxicity at 10 µM is -0.343%. Regarding `Cc1nc(C2CCCN2C(=O)CCCOc2ccccc2C)no1` (configuration not stated), the cytotoxicity at 10 µM is -2.21%. As for `CC(C)c1nc(CN(C)C2CCN(CC(F)(F)F)C2)no1` (configuration not stated), the cytotoxicity at 10 µM was -15.8%. As for `O=C(c1cnccn1)N1CCc2onc(Cn3cccn3)c2C1`, the cytotoxicity at 10 µM is -0.25%. Consider `O=C(NCCO)c1ccn(-c2ccc3ccccn23)n1`, for which the cytotoxicity at 10 µM was -8.21%.

For `CC(C)CC(C)NCc1cccnc1N1CCN(c2ccccn2)CC1` (configuration not stated), the cytotoxicity at 10 µM came out at 0.997%. The figure for `CCc1nnc(CN(CC)C(=O)C2CC(=O)N(C3CC3)C2)o1` (configuration not stated) is -0.143%. Turning to `CCCn1cnnc1CNC1CCCC1`, the cytotoxicity at 10 µM was -2.27%.

For the compound `Cc1cc(C)nc(N2CCCC(Cn3cc(CN(C)C)nn3)C2)n1` (configuration not stated), the cytotoxicity at 10 µM was -5.43%.

Regarding `CCC(OC)C(=O)N1CCC2(CC1)c1nc[nH]c1CCN2S(C)(=O)=O` (configuration not stated), the cytotoxicity at 10 µM is -6.6%. In the case of `Cc1ccsc1C(=O)NCc1cccnc1N(C)CCc1ccccn1`, the cytotoxicity at 10 µM is -0.678%. The result for `Cc1csc(CN2CC[C@@](O)(C3CCOCC3)[C@H](C)C2)n1` reads 4.48%. Regarding `O=C(c1cnn[nH]1)N(Cc1ccncc1)CC1CCCO1` (configuration not stated), the cytotoxicity at 10 µM is 2.86%.

Regarding `Cc1ccc(F)cc1CC(=O)N1CC[C@@]2(O)CCNC[C@H]2C1`, the cytotoxicity at 10 µM worked out at 2.38%. The result for `O=C(O)CSc1nnc(-c2ccn[nH]2)n1-c1cccc(C(F)(F)F)c1` reads 0.34%. The result for `c1ccc(COCCN2CCc3[nH]cnc3C2c2ccoc2)cc1` (configuration not stated) reads 6.62%. The figure for `CCn1cc(C2=CCN(CCCOc3ccccc3)CC2)cn1` is -9.98%. Take `CCC(CO)N(Cc1ccco1)C(=O)c1cccnc1NC` (configuration not stated): the cytotoxicity at 10 µM came to 1.64%.

As to `Cc1[nH]ccc1C(=O)N[C@H]1CN(CCO)C[C@@H]1C1CC1`, the cytotoxicity at 10 µM is 3.07%. Consider `CN(CC1CCOCC1)C(C(=O)O)c1cccc(F)c1F` (configuration not stated), for which the cytotoxicity at 10 µM was 6.89%. For `Cc1cc(CN2CCC(c3nccn3C(C)C)CC2)ccc1F`, the cytotoxicity at 10 µM was 5.22%. For the compound `O=C(Cc1n[nH]c(-c2cncc(Br)c2)n1)NCc1cccnc1`, the cytotoxicity at 10 µM stood at 2.74%.

Regarding `CCN1CCN(S(=O)(=O)c2ccc(Cc3cc(C)n[nH]c3=O)cc2)CC1`, the cytotoxicity at 10 µM was -8.25%. Regarding `O=C(O)CSc1nnc(-c2cn[nH]c2)n1-c1ccccc1Cl`, the cytotoxicity at 10 µM was -3.54%. On to `Cc1nc2ncnn2c2ccn(-c3cccnc3O)c(=O)c12`, for which the cytotoxicity at 10 µM came to 15.9%.

Turning to `Cn1cccc1C(=O)N1CCC2(CCCN(CC3CC3)C2=O)C1` (configuration not stated), the cytotoxicity at 10 µM is -0.445%. For `CCOC(=O)N1CCC(NC(=O)c2cccc(C3CCCNC3)c2)CC1` (configuration not stated), the cytotoxicity at 10 µM worked out at 1.34%. `COc1ccccc1OC1CN(C(=O)Cc2c(C)nc(C)[nH]c2=O)C1`: the cytotoxicity at 10 µM was -2.9%.

Take `CC(C)OCCCNC(=O)CS(=O)(=O)Cc1ccc(Cl)cc1`: the cytotoxicity at 10 µM is -2.87%. Regarding `Cc1csc(CNC(=O)NC(C)c2ccc3c(c2)CCC(=O)N3)n1` (configuration not stated), the cytotoxicity at 10 µM stood at 4.17%. Turning to `O=C(c1cccn1Cc1cccs1)N1CCSCC1`, the cytotoxicity at 10 µM was determined as 4.14%. Consider `Cc1nc(C(C)(C)C)sc1C(=O)NCCNc1ncccn1`, for which the cytotoxicity at 10 µM was -4.83%.

As to `CCn1cc(NC(=O)C2CCN(CC(=O)NC(C)(C)CC)CC2)cn1`, the cytotoxicity at 10 µM was -1.01%. Take `O=C(NCCOc1ccccc1)Nc1cc(C(F)(F)F)c[nH]c1=O`: the cytotoxicity at 10 µM is -11.9%. `COc1ncccc1CNC(=O)NC1CCCOc2ccccc21` (configuration not stated): the cytotoxicity at 10 µM is -6.14%. `O=C(NCCNc1ncccn1)C1CCN(C(=O)NC2CC2)CC1`: the cytotoxicity at 10 µM is -14.5%. Consider `Cc1cnn(C2CCCN(C(=O)CCCn3ccnc3C)C2)c1` (configuration not stated), for which the cytotoxicity at 10 µM is -18.3%. For `O=C(c1ccon1)N1CCCC(n2cncn2)C1` (configuration not stated), the cytotoxicity at 10 µM was -8.51%. In the case of `CC(O)CN1CCN(C(=O)c2ccc(CN(C)C)cc2)CC1` (configuration not stated), the cytotoxicity at 10 µM was -8.09%. As for `Cc1nn(C)c(Cl)c1C1CCCN1C(=O)c1csnn1` (configuration not stated), the cytotoxicity at 10 µM was -0.121%. `c1ccc(-n2ccc(CN3CCCC3Cn3cncn3)n2)cc1` (configuration not stated): the cytotoxicity at 10 µM amounted to 0.665%.

For `Cc1ccc(CNC(=O)N2CCCC(NS(C)(=O)=O)C2)cc1` (configuration not stated), the cytotoxicity at 10 µM came to 2.73%. As for `Cc1n[nH]c(=O)c2c(NC(=O)CN3CCOCC3)oc(C)c12`, the cytotoxicity at 10 µM is -7.95%.

For `CC(CNc1cncc(-n2cccn2)n1)N(C)c1ccccc1` (configuration not stated), the cytotoxicity at 10 µM is -4.48%. On to `CC(Cn1cccn1)NCc1csc(-c2ccccc2F)n1` (configuration not stated), for which the cytotoxicity at 10 µM was -7.71%.

Turning to `COCCOc1cccc(C(=O)N2CCCC(n3cccn3)C2)c1` (configuration not stated), the cytotoxicity at 10 µM was -7.81%. In the case of `O=C(NCCO)c1sc2ncccc2c1C1CNCCO1` (configuration not stated), the cytotoxicity at 10 µM worked out at 11.2%. `C=C(C)CN1CCN(Cc2cnc(-c3ccccc3C)nc2)CC1`: the cytotoxicity at 10 µM is -33.6%. The result for `Cc1ccc(CN(CCCN(C)C)Cc2cnc(C)n2C)o1` reads 9.96%. `CC(C)n1c(C(=O)N2CCCC2)nc2c1CCN(C)C2`: the cytotoxicity at 10 µM was found to be 15.3%. In the case of `CCn1cc2c(n1)CN(Cc1ccoc1)CC2COCC1CC1` (configuration not stated), the cytotoxicity at 10 µM was -23.3%.

As for `CC(=O)N1CCC12CCN(Cc1ccco1)CC2`, the cytotoxicity at 10 µM turned out to be 1.17%. On to `O=C(NCc1cncc2c1CCN(Cc1cccs1)C2)C1CC1`, for which the cytotoxicity at 10 µM was 2.13%.

As to `Cc1nnc([C@]23COC[C@H]2CN(Cc2nccs2)C3)o1`, the cytotoxicity at 10 µM is 0.872%. Take `O=C1CC(c2cccnc2)C2(CCN(S(=O)(=O)C3CC3)CC2)N1` (configuration not stated): the cytotoxicity at 10 µM is -2.29%.

As to `O=C(c1cnccn1)N1CCCC2(CCN(c3ncccn3)C2)C1` (configuration not stated), the cytotoxicity at 10 µM was 5.61%.

Turning to `O=C(CC1CC1)NCc1cn2c(n1)CN(CC1CC1)CC2`, the cytotoxicity at 10 µM stood at 4.17%. The figure for `Cc1nc(CN2CCO[C@@H]3CN(C(=O)CC4CC4)C[C@@H]3C2)cs1` is 5.04%; for `O=C(NCC1CCCCC1)N1C[C@@H]2C[C@@H]1CN2` it is -7.78%.
